Drawing on ChEMBL document CHEMBL1124388, “Cardiotonic agents. 1-Methyl-7-(4-pyridyl)-5,6,7,8-tetrahydro-3 (2H)-isoquinolinones and related compounds. Synthesis and activity” (J Med Chem, 1989), this text covers ED100, IC50 and Ratio for 41 compounds.

One may read the IC50 as the midpoint of a concentration-inhibition curve. A lower IC50 goes with greater potency in that assay.

The source made the active and inactive calls. The calls are words filed in the database; no cut-off is given here.

The species named for one assay is Canis familiaris. Kind of assay: Positive inotropic effects in the propranolol induced heart failure model in the dog.
Conditions: not given
It is filed as functional, Canis lupus familiaris. In a few lines: (§1)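 Pentobarbital-anesthetized (30 mg/kg iv) mongrel dogs, 8–12 kg, either sex. Heart failure induced by propranolol, 4 mg/kg iv bolus then 0.1 mg/kg/min infusion. About 20 min later, compound given cumulatively into the femoral vein, one dose-response curve per animal. LV dp/dt max read by electronic differentiator. ED100 is the dose restoring pre-propranolol LV dp/dt max, taken from log dose-response. Highest dose tested 10 mg/kg. Three experiments unless stated.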
The compound `COc1ccc(C2CCc3c(C#N)c(O)nc(C)c3C2)cc1` (centres undefined) registered an ED100 of 0.3 mg/kg.

For the compound `Cc1nc(O)c(C#N)c2c1CC(c1cccnc1)CC2` (centres undefined), the ED100 worked out at 0.1 mg/kg.

Turning to `Cc1nc(O)c(C#N)c2c1C(C)CCC2` (centres undefined), the ED100 is 3 mg/kg.

On to `Cc1nc(O)c(C#N)c2c1CCCC2`, for which the ED100 came out at 3 mg/kg.

For the compound `CCC(=O)c1c(O)nc(C)c2c1CCC(c1ccncc1)C2` (centres undefined), the ED100 is 4 mg/kg.

With `COC1CCc2c(C#N)c(O)nc(C)c2C1` (centres undefined), the ED100 turned out to be 1 mg/kg.

In turn, `Cc1nc(O)c(C#N)c2c1CC(c1ccccn1)CC2` (centres undefined) gave an ED100 of 0.3 mg/kg.

Turning to `CCCc1c(O)nc(C)c2c1CCC(c1ccncc1)C2` (centres undefined), the ED100 was determined as 0.3 mg/kg.

Compound `Cc1nc(O)c(C#N)c2c1CCCC2C` (centres undefined) came in with an ED100 of 2 mg/kg.

Consider `Cc1nc(O)c(C#N)c2c1CC(c1ccccc1)CC2` (centres undefined), for which the ED100 was 0.1 mg/kg.

Consider `Cc1nc(O)c([N+](=O)[O-])c2c1CC(c1ccncc1)CC2` (centres undefined), for which the ED100 was found to be 0.1 mg/kg.

Take `Cc1[nH]c(=O)c(C#N)cc1-c1ccncc1` [MILRINONE]: the ED100 was 0.1 mg/kg.

Consider `Cc1nc(O)c(C#N)c2c1CCC(C)C2` (centres undefined), for which the ED100 amounted to 1 mg/kg.

The compound `Cc1nc(O)c(C#N)c2c1CC(c1ccncc1)CC2` (centres undefined) returned an ED100 of 0.1 mg/kg.

With `CCC1CCc2c(C#N)c(O)nc(C)c2C1` (centres undefined), the ED100 worked out at 1 mg/kg.

For `Cc1nc(O)c(N)c2c1CC(c1ccncc1)CC2` (centres undefined), the ED100 was 0.2 mg/kg.

In turn, `Cc1nc(O)c(C#N)c2c1CC(C)CC2` (centres undefined) displayed an ED100 of 0.3 mg/kg.

Turning to `CCc1nc(O)c(C(C)=O)c2c1CC(c1ccncc1)CC2` (centres undefined), the ED100 is 0.3 mg/kg.

With `CC(=O)c1c(O)nc(C)c2c1CCC(c1ccncc1)C2` (centres undefined), the ED100 was 0.1 mg/kg.

The compound `Cc1nc(O)cc2c1CC(c1ccncc1)CC2` (centres undefined) registered an ED100 of 0.3 mg/kg.

Compound `CCc1c(O)nc(C)c2c1CCC(c1ccncc1)C2` (centres undefined) came in with an ED100 of 0.02 mg/kg.

Compound `Cc1nc(O)c(C)c2c1CC(c1ccncc1)CC2` (centres undefined) came in with an ED100 of 2 mg/kg.

A further assay has as its target Phosphodiesterase 3 (Canis familiaris). Kind of assay: Inhibition of canine Phosphodiesterase III (PDE 3).
Conditions: not given
For the compound `CC(=O)c1c(O)nc(C)c2c1CCC(c1ccncc1)C2` (centres undefined), the IC50 was 1.5 µM.

The subject of a further assay is Canis familiaris. Kind of assay: Positive inotropic effects in the propranolol induced heart failure model in the dog; Inactive at 10 mg/kg. It is filed as functional, organism-based. More on the design: dose 10 mg/kg. As to conditions: Canis lupus familiaris. In a few lines:
as §1
On to `COCc1ccc(C2CCc3c(C#N)c(O)nc(C)c3C2)cc1` (centres undefined), for which the ED100 entry was “inactive”.

For `Cc1nc(O)c(C(=O)c2ccccc2)c2c1CC(c1ccncc1)CC2` (centres undefined), the ED100 result is “inactive”.

On to `Cc1c(C#N)c(O)nc2c1CC(c1ccncc1)CC2` (centres undefined), for which the ED100 result was “inactive”.

Take `CCCC(=O)c1c(O)nc(C)c2c1CCC(c1ccncc1)C2` (centres undefined): the ED100 entry was “inactive”.

As for `COC1CCc2nc(O)c(C#N)c(C)c2C1` (centres undefined), the ED100 result was “inactive”.

`Cc1nc(O)c(C#N)c2c1CC(c1ccc(N(C)C)cc1)CC2` (centres undefined): the ED100 entry was “inactive”.

For the compound `Cc1nc(O)c(C#N)c2c1CC(c1ccc(CN(C)C)cc1)CC2` (centres undefined), the ED100 entry was “inactive”.

Regarding `CCCCOC1CCc2c(C#N)c(O)nc(C)c2C1` (centres undefined), the ED100 result is “inactive”.

For the compound `Cc1c(C#N)c(O)nc2c1CCCC2`, the ED100 result was “inactive”.

With `Cc1nc(O)c(C#N)c2c1CC(C(C)(C)C)CC2` (centres undefined), the ED100 entry was “inactive”.

Consider `Cc1nc(O)c(C=O)c2c1CC(c1ccncc1)CC2` (centres undefined), for which the ED100 entry is “inactive”.

Turning to `CCCCc1nc(O)c(C(C)=O)c2c1CC(c1ccncc1)CC2` (centres undefined), the ED100 result is “inactive”.

`CCCc1nc(O)c(C#N)c2c1CCCC2`: the ED100 result is “inactive”.

Consider `Cc1nc(O)c(C#N)c2c1CCC(c1ccncc1)C2` (centres undefined), for which the ED100 result is “inactive”.

In the case of `N#Cc1c(O)ncc2c1CCCC2`, the ED100 result was “inactive”.

On to `Cc1nc(O)c(C(N)=O)c2c1CC(c1ccncc1)CC2` (centres undefined), for which the ED100 result was “inactive”.

In the case of `Cc1c(C#N)c(O)nc2c1CC(C)CC2` (centres undefined), the ED100 entry was “inactive”.

On to `CC(=O)c1c(O)nc2c(c1C)CC(c1ccncc1)CC2` (centres undefined), for which the ED100 entry is “inactive”.

With `Cc1c2c(c(C#N)c(=O)n1C)CCC(C)C2` (centres undefined), the ED100 result is “inactive”.

A further assay concerns the target Phosphodiesterase 1 (Canis familiaris). Kind of assay: Inhibition of canine Phosphodiesterase 1(PDE 1).
Conditions: not given
Regarding `CC(=O)c1c(O)nc(C)c2c1CCC(c1ccncc1)C2` (centres undefined), the IC50 amounted to 409 µM.

A further assay is filed under the species Canis lupus familiaris. Kind of assay: Relative inhibition of canine PDE1 and PDE 3.
Conditions: not given
Turning to `CC(=O)c1c(O)nc(C)c2c1CCC(c1ccncc1)C2` (centres undefined), the Ratio was determined as 273.
